# Measured values published in ChEMBL document CHEMBL2010769, “Synthesis and antiviral activity of 6-deoxycyclopropavir, a new prodrug of cyclopropavir” (Bioorg Med Chem, 2012).
# Calls of active or inactive are those of the source. No cut-off for these calls is given here.
# How the values were obtained:
# Mus musculus [1] = test: Toxicity in BALB/c mouse assessed as body weight loss at 50 mg/kg, po qd for 5 days relative to control; format: organism-based; design: dose 50 mg/kg, route oral; settings: in vivo, 120 h
# How it was run: (§1)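 Uninfected female BALB/c mice, 3 weeks old, in groups of 5. Compound suspended in 0.4% carboxymethylcellulose and given orally in 0.2 mL once daily for 5 days at 50, 16.7 or 5.6 mg/kg. Mean group body weight tracked over days 1–5 plus day 6 recovery. Clinical signs (ruffled coat, behaviour) were observed. Comparison was with vehicle-treated or untreated mice.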
# Murid betaherpesvirus 1 [2] = test: Antiviral activity against MCMV infected in BALB/c mouse assessed as decrease in virus-induced mean day of death at 5.6 mg/kg, po qd for 5 days administered 24 hrs after viral infection (reference value: 4.9 +/- 0.7 days); format: functional
# Human gammaherpesvirus 4 = test: Antiviral activity against Epstein-Barr virus infected in Akata cells by DNA hybridization assay; format: functional, organism-based; settings: human gammaherpesvirus 4, Akata
# Human betaherpesvirus 5 [3] = test: Antiviral activity against HCMV Toledo infected in human thymus/liver tissue xenografted in SCID mouse assessed as decrease in viral infection at 6.25 mg/kg, po qd for 21 days by RT-PCR analysis (reference value: 92%); format: functional, strain Toledo; design: scale not given: the % may be the effect or the level left
# Mus musculus [4] = test: Toxicity in BALB/c mouse assessed as body weight loss at 16.7 mg/kg, po qd for 5 days relative to control; format: organism-based; design: dose 16.7 mg/kg, route oral; settings: in vivo, 120 h; how it was run: as §1
# Murid betaherpesvirus 1 [5] = test: Antiviral activity against MCMV infected in BALB/c mouse assessed as decrease in virus-induced mean day of death at 50 mg/kg, po qd for 5 days administered 48 hrs after viral infection (reference value: 5.1 +/- 0.9 days); format: functional
# Mus musculus [6] = test: Toxicity in BALB/c mouse assessed as ruffled coat appearance at 5.6 mg/kg, po qd for 5 days relative to control; format: organism-based; design: dose 5.6 mg/kg, route oral; settings: in vivo, 120 h; how it was run: as §1
# Mus musculus [7] = test: Toxicity in BALB/c mouse assessed as body weight loss at 5.6 mg/kg, po qd for 5 days relative to control; format: organism-based; design: dose 5.6 mg/kg, route oral; settings: in vivo, 120 h; how it was run: as §1
# Mus musculus [8] = test: Toxicity in BALB/c mouse assessed as changes in behavior at 16.7 mg/kg, po qd for 5 days relative to control; format: organism-based; design: dose 16.7 mg/kg, route oral; settings: in vivo, 120 h; how it was run: as §1
# Murid betaherpesvirus 1 [9] = test: Antiviral activity against MCMV infected in BALB/c mouse assessed as decrease in virus-induced mean day of death at 50 mg/kg, po qd for 5 days administered 24 hrs after viral infection (reference value: 4.9 +/- 0.7 days); format: functional
# Human betaherpesvirus 5 [10] = test: Antiviral activity against HCMV Toledo infected in human thymus/liver tissue xenografted in SCID mouse assessed as mean log10 genome equivalents/animal at 6.25 mg/kg, po qd for 28 days measured on day 35 by RT-PCR analysis (reference value: 3.28 +/- 1.422); format: functional, strain Toledo
# Vaccinia virus = test: Antiviral activity against Vaccinia virus infected in HFF assessed as reduction in virus induced cytopathic effect at 100 uM; format: functional, organism-based; settings: Orthopoxvirus vaccinia
# [11] = Cytotoxicity against HFF; format: cell-based; settings: human, HFF cells
# Human betaherpesvirus 5 [12] = test: Antiviral activity against HCMV AD169 infected in HFF assessed as reduction in virus induced cytopathic effect; format: functional, organism-based; settings: Human betaherpesvirus 5, AD169
# How it was run: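 HCMV work used human foreskin fibroblasts as primary cultures, propagated in MEM with 10% FBS and L-glutamine, with or without antibiotics.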
# Human alphaherpesvirus 2 = test: Antiviral activity against HSV2 infected in HFF assessed as reduction in virus induced cytopathic effect; format: functional, organism-based
# Murid betaherpesvirus 1 [13] = test: Antiviral activity against MCMV infected in BALB/c mouse assessed as decrease in virus-induced mean day of death at 16.7 mg/kg, po qd for 5 days administered 48 hrs after viral infection (reference value: 5.1 +/- 0.9 days); format: functional
# Human betaherpesvirus 5 [14] = test: Antiviral activity against HCMV Toledo infected in human thymus/liver tissue xenografted in SCID mouse assessed as mean log10 genome equivalents/animal at 12.5 mg/kg, po qd for 28 days by RT-PCR analysis (reference value: 3.73 +/- 0.784); format: functional, strain Toledo
# Human betaherpesvirus 5 [15] = test: Antiviral activity against HCMV Toledo infected in human thymus/liver tissue xenografted in SCID mouse assessed as mean log10 genome equivalents/animal at 12.5 mg/kg, po qd for 21 days by RT-PCR analysis (reference value: 3.82 +/- 1.24); format: functional, strain Toledo
# [16] = Prodrug activation assessed as cyclopropavir formation in presence of cow milk xanthine oxidase; settings: cattle
# How it was run: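 Cow-milk xanthine oxidase, 0.4 units, acting on 0.07 mM substrate in 0.05 M Na2HPO4, pH 7.5, at room temperature. Conversion followed continuously at 304 nm. UV spectra were taken before enzyme addition (T = 0) and at 720 min and matched against authentic parent and product.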
# Cowpox virus = test: Antiviral activity against Cowpox virus infected in HFF assessed as reduction in virus induced cytopathic effect at 100 uM; format: functional, organism-based
# Murid betaherpesvirus 1 [17] = test: Antiviral activity against MCMV infected in BALB/c mouse assessed as decrease in virus-induced mortality at 5.6 mg/kg, po qd for 5 days administered 24 hrs after viral infection (reference value: 67%); format: functional; design: scale not given: the % may be the effect or the level left
# How it was run: (§2)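 Female BALB/c mice (3 weeks, 15/group) were inoculated ip with MCMV Smith at about LD90. Oral dosing of 0.2 mL in 0.4% CMC ran once daily for 5 days, starting 24 or 48 h post-inoculation. Mice were observed daily for 21 days. Mortality was compared with CMC placebo by Fisher's exact test.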
# Mus musculus [18] = test: Toxicity in BALB/c mouse assessed as ruffled coat appearance at 50 mg/kg, po qd for 5 days relative to control; format: organism-based; design: dose 50 mg/kg, route oral; settings: in vivo, 120 h; how it was run: as §1
# [19] = Cytotoxicity against human Akata cells; format: cell-based
# Human betaherpesvirus 5 [20] = test: Antiviral activity against HCMV Toledo infected in human thymus/liver tissue xenografted in SCID mouse assessed as decrease in viral infection at 12.5 mg/kg, po qd for 14 days by RT-PCR analysis (reference value: 92%); format: functional, strain Toledo; design: scale not given: the % may be the effect or the level left
# Human betaherpesvirus 5 [21] = test: Antiviral activity against HCMV Toledo infected in human thymus/liver tissue xenografted in SCID mouse assessed as mean log10 genome equivalents/animal at 6.25 mg/kg, po qd for 14 days by RT-PCR analysis (reference value: 3.50 +/- 0.878); format: functional, strain Toledo
# Murid betaherpesvirus 1 [22] = test: Antiviral activity against MCMV infected in BALB/c mouse assessed as decrease in virus-induced mortality at 50 mg/kg, po qd for 5 days administered 24 hrs after viral infection (reference value: 67%); format: functional; design: scale not given: the % may be the effect or the level left; how it was run: as §2
# Human betaherpesvirus 5 [23] = test: Antiviral activity against HCMV Toledo infected in human thymus/liver tissue xenografted in SCID mouse assessed as decrease in viral infection at 6.25 mg/kg, po qd for 28 days by RT-PCR analysis (reference value: 92%); format: functional, strain Toledo; design: scale not given: the % may be the effect or the level left
# Murid betaherpesvirus 1 [24] = test: Antiviral activity against MCMV infected in BALB/c mouse assessed as decrease in virus-induced mortality at 5.6 mg/kg, po qd for 5 days administered 48 hrs after viral infection (reference value: 100%); format: functional; design: scale not given: the % may be the effect or the level left; how it was run: as §2
# Human alphaherpesvirus 1 = test: Antiviral activity against HSV1 infected in HFF assessed as reduction in virus induced cytopathic effect; format: functional, organism-based
# Human betaherpesvirus 5 [25] = test: Antiviral activity against HCMV Toledo infected in human thymus/liver tissue xenografted in SCID mouse assessed as mean log10 genome equivalents/animal at 6.25 mg/kg, po qd for 28 days by RT-PCR analysis (reference value: 3.73 +/- 0.784); format: functional, strain Toledo
smiles,measurement,setting,value
Nc1ncc2ncn(/C=C3/CC3(CO)CO)c2n1,Activity,Mus musculus [1],17%
same,Activity,Murid betaherpesvirus 1 [2],6 days
same,EC50,Human gammaherpesvirus 4,27 µM
same,Activity,Human betaherpesvirus 5 [3],92%
same,Activity,Mus musculus [4],Non-toxic
same,Activity,Murid betaherpesvirus 1 [5],11.9 days
same,Activity,Mus musculus [6],Non-toxic
same,Activity,Mus musculus [7],Non-toxic
same,Activity,Mus musculus [8],Non-toxic
same,Activity,Murid betaherpesvirus 1 [9],8.3 days
same,Activity,Human betaherpesvirus 5 [10],3.32
same,Activity,Vaccinia virus,inactive
same,CC50,[11],> 100 µM
same,EC50,Human betaherpesvirus 5 [12],> 300 µM
same,EC50,Human alphaherpesvirus 2,> 300 µM
same,Activity,Murid betaherpesvirus 1 [13],7 days
same,Activity,Human betaherpesvirus 5 [14],2.76
same,Activity,Human betaherpesvirus 5 [15],2.94
same,Drug metabolism,[16],Active
same,Activity,Cowpox virus,inactive
same,Activity,Murid betaherpesvirus 1 [17],7%
same,Activity,Mus musculus [18],Non-toxic
same,CC50,[19],71 µM
same,Activity,Human betaherpesvirus 5 [20],100%
same,Activity,Human betaherpesvirus 5 [21],3.9
same,Activity,Murid betaherpesvirus 1 [22],47%
same,Activity,Human betaherpesvirus 5 [23],58%
same,Activity,Murid betaherpesvirus 1 [24],0%
same,EC50,Human alphaherpesvirus 1,> 300 µM
same,Activity,Human betaherpesvirus 5 [25],2.81
